NR2E3 ag-1 – agonists of human nuclear receptor NR2E3 | inhibition of corepressor binding, % at 4.78 µM | 320,000 compounds, 0.12% hits | GST-NR2E3/biotin-RetCOR TR-FRET, 1536-well | Q9Y5X4 | AID 2300;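 active = percent inhibition above the cutoff of mean plus 3 SD of all tested compounds, set per screening campaign, cut at about 20% in these data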
Target sequence (Q9Y5X4 whole entry, looked up): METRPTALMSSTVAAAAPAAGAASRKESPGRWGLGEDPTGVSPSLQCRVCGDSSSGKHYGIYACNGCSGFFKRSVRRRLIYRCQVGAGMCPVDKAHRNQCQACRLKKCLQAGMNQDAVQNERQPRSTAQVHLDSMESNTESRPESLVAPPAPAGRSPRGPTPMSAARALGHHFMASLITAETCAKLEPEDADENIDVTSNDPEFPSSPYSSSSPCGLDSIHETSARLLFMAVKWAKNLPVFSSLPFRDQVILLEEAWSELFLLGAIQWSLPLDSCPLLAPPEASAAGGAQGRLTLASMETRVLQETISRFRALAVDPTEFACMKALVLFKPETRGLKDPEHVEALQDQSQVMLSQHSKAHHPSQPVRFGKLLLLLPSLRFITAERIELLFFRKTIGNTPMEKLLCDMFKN
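Material: NR2E3–RetCOR corepressor complex / Amount: 1.35 nM GST-NR2E3 / Medium: Tris pH 7.5 / Compound: single nominal compound dose of 4.8 µM / Incubation: 5 h at 4 °C / Technique: TR-FRET, Eu(K)-anti-GST donor, streptavidin-D2 acceptor, ex 340, em 617/671 nm / Read-out basis: percent loss of FRET ratio relative to control wells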
TROY signal inh – blocks TROY-dependent signaling in reporter cells | Q293 LMP1-TROYcd NF-kB luciferase reporter, 4 h | inhibition, % at 10 µM | 360,000 compounds, 0.98% hits | AID 1347056;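 active = compounds whose plate-normalised and pattern-corrected inhibition of the luciferase reporter signal at the single screening dose is 50% or more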
NR2E3 ag-2 – activates human NR2E3 receptor; 360,000 compounds, 0.35% hits; Q9Y5X4; inhibition of corepressor binding, % at 3.98 µM; CHO-S Gal4-NCOR/VP16-NR2E3 two-hybrid, luciferase;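 active = inhibition above the mean of all tested compounds plus 3 SD, cut at about 70% in these data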;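 also: higher means lower luciferase signal from less NR2E3 corepressor binding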
HIF activator – HIF pathway transcriptional activation | 300,000 compounds, 0.32% hits | activation, % at 7.5 µM (by protocol) | U2OS HRE-luciferase reporter, luminescence; normalized: DMSO 0%, desferrioxamine 100%;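 active = mean activation of at least 10% of the iron chelator positive control signal, with at least half of replicates also reaching 10%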
LMP1 NFkB inh – reduces LMP1-driven NF-kappaB luciferase signal. LMP1-induced NF-kappaB luciferase reporter cells, luminescence. 350,000 compounds, 0.69% hits. inhibition, % at 12.5 µM; in the data active = inhibition above about 41%
Large screens that a line does not name were inactive. An excerpt weighted towards active compounds, which were near 2% of everything screened.

O=S(=O)(c1ccc2c(c1)C(=NO)c1cc(S(=O)(=O)N3CCCCC3)ccc1-2)N1CCCCC1	LMP1 NFkB inh 84.8
Cc1ccc2nc3cc([N+](=O)[O-])cc([N+](=O)[O-])c3cc2c1	TROY signal inh 51.6 (no result: NR2E3 ag-1, HIF activator)
O=C(N/N=C/c1cc(Br)ccc1O)C(=O)Nc1ccccc1OC(F)(F)C(F)F	HIF activator 12
COc1ccc(S(=O)(=O)NCC2CCCN(Cc3cn(C)nc3C)C2)cc1 (configuration not stated)	none
COc1ccc2[nH]c3nc(SC(C)C)nnc3c2c1	TROY signal inh 54.4
CCOc1ccc(N(CC(=O)NCCSCc2ccco2)S(=O)(=O)c2ccc(C)cc2)cc1	none
COc1ccc(C(=O)Nc2ccc3c(c2)OCCO3)cc1	none (no result: HIF activator)
CC(C)Cc1ccc(-c2cc3nc(NCCc4ccc(S(N)(=O)=O)cc4)ccn3n2)cc1	none (no result: NR2E3 ag-1, HIF activator, LMP1 NFkB inh)
Cc1nc2ccccc2n1Cc1ccccc1	none
N#C/C(=N\Nc1cccc(Cl)c1)C(=O)c1ccccc1	NR2E3 ag-2 102
O=C(NC(Cc1ccccc1)C(=O)O)/C(=C\c1ccccc1)NC(=O)c1ccc(Br)o1 (configuration not stated)	none
O=C(COC(=O)c1cc(S(=O)(=O)N2CCCCC2)ccc1Cl)NC1CCCCC1	none (no result: NR2E3 ag-1, HIF activator)
O=[N+]([O-])c1ccc(-c2cnc(SC(c3ccccc3)c3ccccc3)[nH]2)cc1	TROY signal inh 61.9
O=C1Nc2ccc(Cl)cc2/C1=C/C1CC=CCC1 (configuration not stated)	HIF activator 393.6
COCCCNC(=O)c1csc([C@@H]2O[C@H](CO)[C@H](O)[C@H](O)[C@H]2O)n1	none (no result: NR2E3 ag-1, HIF activator, LMP1 NFkB inh)
O=C(CN1CCCc2ccccc21)N/N=C/c1c(O)ccc2ccccc12	HIF activator 16
COc1ccc(Cl)c(Cn2c(NCc3ccco3)nc3c2c(=O)n(C)c(=O)n3C)c1	NR2E3 ag-2 72.1, LMP1 NFkB inh 56.0 (no result: HIF activator)
CN1CCN(S(=O)(=O)c2ccc(NC(=O)Nc3cccc(Cl)c3)cc2)CC1	none
O=C(Nc1cc(S(=O)(=O)Nc2ccc(Cl)cc2)ccc1N1CCCCC1)c1ccc(F)cc1Cl	none
C/C(=C\C(=O)OCC(=O)NCc1ccccc1)C(=O)OCC(=O)NCc1ccccc1	HIF activator 440.9
CC(=O)Oc1cccc(Nc2ncnc3ccccc23)c1	none
COC(=O)/C(=C(/F)SCC(C)=O)C(F)(F)F	HIF activator 91.0 (no result: TROY signal inh, NR2E3 ag-2, LMP1 NFkB inh)
CCCC(=O)NC(c1cccs1)c1cc(Cl)c2cccnc2c1O (configuration not stated)	HIF activator 29
O=C(Nc1nc2c(F)cc(F)cc2s1)c1ccccn1	HIF activator 10.4, LMP1 NFkB inh 44.3
N/C(=N\OC(=O)c1cnn(-c2ccccc2)c1C(F)(F)F)c1ccc(C(F)(F)F)cc1	none
CC1CCN(S(=O)(=O)c2ccc3c4c2CC(=O)N4CC(C)S3)CC1 (configuration not stated)	HIF activator 187
COc1cccc(/C=N/Nc2ncnc(N)c2[N+](=O)[O-])c1OC	LMP1 NFkB inh inconclusive
Cc1[nH]n(-c2ccccc2)c(=O)c1/C=N/NC(=O)c1cccc(F)c1	none
O=C(Nc1cccc2c1CCCC2)c1ccc(Cl)c([N+](=O)[O-])c1	none
O=C(NCCS(=O)(=O)N1CCN(c2ccccc2F)CC1)C1CC(=O)N(c2ccc(F)cc2)C1 (configuration not stated)	HIF activator 456
Clc1ccccc1-c1cc2nc(NCc3ccco3)ccn2n1	none (no result: NR2E3 ag-1, HIF activator, LMP1 NFkB inh)
Cc1ccc(Sc2cnc3ccccc3n2)cc1	LMP1 NFkB inh 56.0
COc1ccc(Cn2cc3c(-c4ccc(F)cc4)nnc-3c3cc(OC)c(OC)cc32)cc1	LMP1 NFkB inh 69 (no result: HIF activator)
Cc1nc2c(C(=O)NCCC(C)C)c[nH]n2c(=O)c1Cl	none
CCCNC(=O)C1CCC(CNS(=O)(=O)c2ccc3c(c2)N(C(C)=O)CCO3)CC1 (configuration not stated)	none
CC(Sc1nc2ccccc2c(=O)n1CC1CCCO1)C(=O)N(C)Cc1ccccc1 (configuration not stated)	none
Cc1ccc(-c2csc3nc[nH]c(=S)c23)cc1	none
CCc1ccc(/C=C2\SC(N3CCCC3)=NC2=O)cc1	TROY signal inh 58
Fc1cccc(Cl)c1/C=N/n1c(-c2cccnc2)n[nH]c1=S	LMP1 NFkB inh 52.0
CCCCc1ccc(NC(=O)CSc2nc(=O)n(CCN(C)C)c3c2CCC3)cc1	none
Oc1ccc(Br)cc1/C=N/NC(=S)NCCc1ccccc1	none
Cc1ccc(-c2noc(CCC(=O)Nc3cccc(C(=O)NC4CC4)c3)n2)cc1	none (no result: NR2E3 ag-1, HIF activator)
CS(=O)(=O)c1ccc(Sc2nc3ccccc3s2)c([N+](=O)[O-])c1	LMP1 NFkB inh 56.1
Cc1nn(CC(=O)c2ccccc2Cl)c(C)c1[N+](=O)[O-]	TROY signal inh 57.4
CC(=O)Nc1ccc(S(=O)(=O)Nc2ccc3nc(C)sc3c2)cc1	none (no result: NR2E3 ag-1, HIF activator)
CC(C)c1ccc(OCC(=O)NNC(=O)c2cnccn2)cc1	LMP1 NFkB inh 55
COc1cccc(-c2cc3onc(-c4ccccc4)c3c(=O)n2C)c1	TROY signal inh 61.2 (no result: HIF activator)
CC(=O)NC(=Cc1ccccc1)C(=O)N1CCCC1C(=O)O (configuration not stated)	none (no result: NR2E3 ag-1, HIF activator)
Cc1nc(SCc2cccnc2)[nH]c(=O)c1C	none
O=C(N/N=C\c1c(O)ccc2ccccc12)c1ccc(S(=O)(=O)N2CCCCC2)cc1	HIF activator 23, LMP1 NFkB inh 68
COc1cc(/C=N/N=C2\CC3CCC2(C)C3(C)C)ccc1O (configuration not stated)	none
O=C(Cn1cc(CNC(=O)C2CCCCC2)nn1)Nc1cc(C(F)(F)F)ccc1Cl	LMP1 NFkB inh 42 (no result: NR2E3 ag-1, HIF activator)
[O-]C(=C(C(=S)Nc1cccc2ccccc12)[n+]1ccccc1)c1ccc2c(c1)OCCO2	TROY signal inh 79.2 (no result: NR2E3 ag-1, HIF activator)
Cc1ccc(C2/C=C\CC(NC(=O)OCC3c4ccccc4-c4ccccc43)CC(=O)N2Cc2ccccc2)cc1 (configuration not stated)	none (no result: NR2E3 ag-1, HIF activator)
CCOC(=O)/C=C(\C)Sc1cc(=O)oc2ccccc12	LMP1 NFkB inh 49.5
Cc1ccc(N=c2c([N+](=O)[O-])nn(-c3ccc4c(c3)OCCO4)n2O)c(Cl)c1	none (no result: TROY signal inh, NR2E3 ag-2, LMP1 NFkB inh)
Cn1c2c(c(=O)[nH]c1=O)C(c1cccc(O)c1)C1=C(N2)c2ccccc2C1=O (configuration not stated)	LMP1 NFkB inh 47 (no result: NR2E3 ag-1, HIF activator)
C[C@@H](NC(=O)c1[nH]cnc1C(=O)Nc1ccccc1F)c1ccccc1	none (no result: NR2E3 ag-1, HIF activator)
CN1/C(=C/C(=O)c2nc(S(C)(=O)=O)ncc2Cl)C(C)(C)c2ccccc21	TROY signal inh 70, LMP1 NFkB inh 60 (no result: HIF activator)
COc1ccc2[nH]c(=O)c(CN(C(C)=O)c3cc(C)ccc3C)cc2c1	none (no result: NR2E3 ag-1, HIF activator)
